Reference: ChEMBL document CHEMBL1944595, “1,4-diarylpiperazines and analogs as anti-tubercular agents: synthesis and biological evaluation” (Eur J Med Chem, 2012)

Legend:
[1] = Cytotoxicity against human HepG2/C3A cells after 24 hrs by neutral red assay; assay type: cell-based
How it was run: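 C3A cells seeded at 40 000 per well and allowed to recover. Exposed 24 h at 37 °C, 5% CO2 to serial dilutions in DMEM + 10% FCS, tested from 10 to 0.1. Then 3 h neutral red uptake, extracted with ethanol/acetic acid, OD read at 530 nm with 620 nm reference. NI50 is the concentration reducing uptake by 50%.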

[2] = Selectivity index, ratio of IC50 for human HepG2/C3A cells to MIC for Mycobacterium tuberculosis H37Rv; assay type: functional
How it was run: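 Selectivity index calculated as C3A neutral red NI50 (24 h) divided by the H37Rv luminometric MIC50.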

| Compound | IC50 [1] | Selectivity Index [2] |
| --- | --- | --- |
| CCCCNC(=N)c1ccc(N2CCN(c3ccccc3)CC2)cc1.Cl | 17.4 µM | 8.03 |
| CCCCCCCCCCCCNC(=N)c1ccc(N2CCN(c3ccccc3)CC2)cc1.Cl | 5.61 µM | 107.52 |
| CCCCCCCCNC(=N)c1ccc(N2CCN(c3ccccc3)CC2)cc1.Cl | 5.18 µM | 72.19 |
| CNC(=N)c1ccc(N2CCN(c3ccccc3)CC2)cc1.Cl | 71 µM | 4.45 |
| CCCCCCNC(=N)c1ccc(N2CCN(c3ccccc3)CC2)cc1.Cl | 6.71 µM | 25.38 |
| CCNC(=N)c1ccc(N2CCN(c3ccccc3)CC2)cc1.Cl | 41.7 µM | 3.49 |
| Cl.N=C(N)c1ccc(N2CCN(c3ccccc3)CC2)cc1 | 66.9 µM | 2.26 |
| CCCNC(=N)c1ccc(N2CCN(c3ccccc3)CC2)cc1.Cl | 27.5 µM | 3.92 |
| CCCCCCCNC(=N)c1ccc(N2CCN(c3ccccc3)CC2)cc1.Cl | 5.21 µM | 57.2 |
| CCCCCNC(=N)c1ccc(N2CCN(c3ccccc3)CC2)cc1.Cl | 11.2 µM | 9.39 |
